# Measured values from publication PMC6923798 (Bioorganic chemistry, 2018).
# Key:
# [1] = test system: RPMI-8226 cell line; assay: NCI in vitro one dose anticancer assay; assay type: cell-based; settings: Homo sapiens, RPMI-8226, 48 h, read-out: % growth inhibition
# Method in brief: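 NCI protocol. Test compound added once at 10−5 M to ~60 human tumour lines from nine subpanels. Incubated 48 h at 37 °C, 5% CO2, 95% air, 100% relative humidity. Endpoint by sulforhodamine B protein staining with spectrophotometric absorbance. Growth of treated cells reported as percent of untreated cells.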
# [2] = test system: STAT3; assay: STAT3 activation assay; assay type: cell-based, human; settings: K-562 cells, 10 μM, 24 h, nuclear extracts
# Method in brief: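 K562 cells seeded overnight in 10 cm plates, then given vehicle, test compound (10 μM) or WP1066 (positive control) for 24 h. Nuclear fractions extracted by kit. STAT3 activation measured in nuclear extracts by TransAM STAT3 ELISA per manufacturer. Mean ± SD of three independent experiments, each in triplicate.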
# [3] = test system: HCT-15; assay: NCI in vitro five dose anticancer assay; assay type: cell-based, human
# [4] = test system: HT29; assay: NCI in vitro five dose anticancer assay; assay type: cell-based, human
# [5] = test system: HOP-62; assay: NCI in vitro five dose anticancer assay; assay type: cell-based, human
# [6] = test system: BT-549; assay: NCI in vitro five dose anticancer assay; assay type: cell-based, human
# [7] = test system: MOLT-4; assay: NCI in vitro five dose anticancer assay; assay type: cell-based, human
structure (smiles),measurement,setting,value
"COc1ccc(C=CC(=O)c2ccc(NC(=O)CSc3nnc(-c4cc(OC)c(OC)c(OC)c4)o3)cc2)cc1 [Compound 8v, N-(4-(3-(4-Methoxyphenyl)acryloyl)phenyl)-2-((5-(3,4,5-trimethoxy-phenyl)-1,3,4-oxadiazol-2-yl)thio)acetamide]",inhibition at 10 µM,[1],31.3 to 144%
same,inhibition of STAT3 activation,[2],most effective
same,TGI,"[3]; HCT-15, Colon Cancer, five dose, 48 h, SRB",3220 nM
same,GI50,"[3]; Homo sapiens, HCT-15, 48 h",1630 nM
same,TGI,"[4]; HT29, Colon Cancer, five dose, 48 h, SRB",3620 nM
same,GI50,"[4]; Homo sapiens, HT-29, 48 h",1830 nM
same,TGI,"[5]; HOP-62, Non-Small Cell Lung Cancer, five dose, 48 h, SRB",4530 nM
same,GI50,"[5]; Homo sapiens, HOP-62, 48 h",2130 nM
same,TGI,"[6]; BT-549, Breast cancer, five dose, 48 h, SRB",2810 nM
same,GI50,"[6]; Homo sapiens, BT-549, 48 h",1400 nM
same,GI50,"[7]; Homo sapiens, MOLT-4, 48 h",2050 nM
same,TGI,"[7]; MOLT-4, Leukemia, five dose, 48 h, SRB",5270 nM
